Source: PMC7288582 (ACS Omega, 2020)

Tests used:
[1] = DPPH radical scavenging assay; conditions: antioxidant activity
Summary of the method: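 Test material was polyphenolic-rich plant extracts from pressurized 50% ethanol extraction at 80 °C, microfiltration at 0.45 μm, then nanofiltration on a 200–300 Da polyamide membrane. A modified literature method was used: graded concentrations of extract or standard were mixed with methanolic DPPH solution and absorbance was read at 519 nm. Data were reported as mean ± standard deviation (n = 3).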

LOX = target: T1, LOX (Glycine max, UniProt P08170); experiment: LOX inhibition, spectrophotometric assay; assay type: biochemical
T1 sequence (P08170 1-839): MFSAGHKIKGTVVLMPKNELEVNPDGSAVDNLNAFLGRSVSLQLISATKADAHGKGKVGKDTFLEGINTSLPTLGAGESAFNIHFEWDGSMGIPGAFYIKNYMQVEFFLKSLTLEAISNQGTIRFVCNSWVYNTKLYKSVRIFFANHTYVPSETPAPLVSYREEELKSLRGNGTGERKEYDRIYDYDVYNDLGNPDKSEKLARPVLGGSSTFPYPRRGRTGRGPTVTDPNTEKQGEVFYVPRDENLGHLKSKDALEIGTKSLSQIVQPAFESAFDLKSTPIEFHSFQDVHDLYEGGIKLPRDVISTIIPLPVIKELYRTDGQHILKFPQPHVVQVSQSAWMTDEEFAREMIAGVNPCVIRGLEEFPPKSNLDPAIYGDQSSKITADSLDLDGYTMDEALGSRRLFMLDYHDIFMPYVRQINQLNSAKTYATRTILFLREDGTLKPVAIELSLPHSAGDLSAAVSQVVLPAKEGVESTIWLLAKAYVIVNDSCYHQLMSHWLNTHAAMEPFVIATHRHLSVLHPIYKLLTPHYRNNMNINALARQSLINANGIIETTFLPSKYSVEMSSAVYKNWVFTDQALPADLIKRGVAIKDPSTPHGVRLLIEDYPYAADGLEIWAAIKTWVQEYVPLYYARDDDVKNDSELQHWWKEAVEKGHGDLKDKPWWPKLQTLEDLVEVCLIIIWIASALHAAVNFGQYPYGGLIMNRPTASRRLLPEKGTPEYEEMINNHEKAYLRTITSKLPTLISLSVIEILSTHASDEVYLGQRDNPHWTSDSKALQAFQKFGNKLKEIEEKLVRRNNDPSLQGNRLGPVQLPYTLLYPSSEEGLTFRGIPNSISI

[2] = target: T2, α-amylase from hog pancreas (Sus scrofa, UniProt P00690); experiment: biochemical
T2 sequence (P00690 16-511): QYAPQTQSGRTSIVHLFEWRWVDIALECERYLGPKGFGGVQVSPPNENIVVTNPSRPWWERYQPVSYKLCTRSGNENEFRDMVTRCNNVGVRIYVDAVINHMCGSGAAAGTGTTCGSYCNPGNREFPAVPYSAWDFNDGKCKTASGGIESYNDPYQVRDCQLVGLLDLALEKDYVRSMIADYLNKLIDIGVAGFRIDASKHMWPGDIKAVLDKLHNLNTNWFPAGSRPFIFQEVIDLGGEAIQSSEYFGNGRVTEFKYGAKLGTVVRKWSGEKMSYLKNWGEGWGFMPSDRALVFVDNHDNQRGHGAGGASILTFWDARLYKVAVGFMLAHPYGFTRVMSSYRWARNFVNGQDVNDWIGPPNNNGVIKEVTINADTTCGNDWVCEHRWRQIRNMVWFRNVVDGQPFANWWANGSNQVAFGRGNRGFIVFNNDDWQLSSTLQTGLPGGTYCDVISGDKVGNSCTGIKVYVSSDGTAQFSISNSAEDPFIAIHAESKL

[3] = target: α-glucosidase from Saccharomyces cerevisiae (Saccharomyces cerevisiae, UniProt P53341); experiment: α-Glucosidase inhibition assay; assay type: biochemical
Chain of α-glucosidase from Saccharomyces cerevisiae (P53341 whole entry): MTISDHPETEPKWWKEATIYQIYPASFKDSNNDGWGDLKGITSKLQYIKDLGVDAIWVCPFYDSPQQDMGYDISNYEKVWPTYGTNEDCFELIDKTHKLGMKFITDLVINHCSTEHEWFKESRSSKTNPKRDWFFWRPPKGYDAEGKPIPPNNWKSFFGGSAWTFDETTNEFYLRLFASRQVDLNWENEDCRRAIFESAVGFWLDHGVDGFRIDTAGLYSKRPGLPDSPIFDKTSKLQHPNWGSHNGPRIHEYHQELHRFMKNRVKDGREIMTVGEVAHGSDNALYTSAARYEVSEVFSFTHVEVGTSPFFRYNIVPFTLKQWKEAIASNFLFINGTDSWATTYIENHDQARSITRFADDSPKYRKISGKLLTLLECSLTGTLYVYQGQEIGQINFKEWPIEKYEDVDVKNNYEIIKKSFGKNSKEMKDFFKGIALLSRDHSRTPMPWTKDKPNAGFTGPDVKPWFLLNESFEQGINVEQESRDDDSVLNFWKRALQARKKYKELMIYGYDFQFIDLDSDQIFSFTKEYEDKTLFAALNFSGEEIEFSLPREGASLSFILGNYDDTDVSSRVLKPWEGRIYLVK

DPPH, EC50 [1] [µg/mL] | IC50 (LOX) [µM] | IC50 [2] [µM] | Compound | IC50 [3] [µM]
– | 230 | 5.19 | O=C(/C=C/c1ccc(O)c(O)c1)O[C@@H]1C[C@](O)(C(=O)O)C[C@@H](O)[C@H]1O [chlorogenic acid] | –
– | 212 | 20.8 | O=c1c(O[C@@H]2O[C@H](CO)[C@@H](O)[C@H](O)[C@H]2O)c(-c2ccc(O)c(O)c2)oc2cc(O)cc(O)c12 [isoquercitrin, quercetin-3-β-qlucoside] | 16.8
– | 306 | 2.55 | O=C(/C=C/c1ccc(O)c(O)c1)O[C@H](Cc1ccc(O)c(O)c1)C(=O)O [rosmarinic acid] | 12

Continued, molecule first:

Compound | DPPH, EC50 [1] [µg/mL] | IC50 (LOX) [µM] | IC50 [2] [µM] | IC50 [3] [µM]
O=C1O[C@H]([C@@H](O)CO)C(O)=C1O [ascorbic acid (vitamin C), ascorbic acid] | 3.6 ± 0.2 | – | – | –
O=c1cc(-c2ccc(O)c(O)c2)oc2cc(O)cc(O)c12 [luteolin] | – | 109 | 68.2 | 100
C[C@@H]1O[C@@H](OC[C@H]2O[C@@H](Oc3c(-c4ccc(O)c(O)c4)oc4cc(O)cc(O)c4c3=O)[C@H](O)[C@@H](O)[C@@H]2O)[C@H](O)[C@H](O)[C@H]1O [rutin] | – | 75.8 | 18.7 | 10.8
